Compound activity deposited in PubChem by several laboratories.
The list is not random: actives were taken first. Their share in the collection is about 2.1%.
Runt-SMMHC FRET: Runt domain-CBFb-SMMHC interaction inhibition. Cerulean-Runt/Venus-CBFb-SMMHC FRET ratio 530/480, 1 h. 220,000 tested, 0.74% active. inhibition, % at 20 µM. Q01196+Q13951;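 active = mean inhibition across duplicate retests at 20 µM reaching about 50%, limit read from the data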;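 note: 0% = DMSO wells and 100% = wells with excess untagged CBFb-SMMHC; inhibitors lower the FRET ratio by blocking Runt binding to CBFb-SMMHC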
RanGTP-Impb inh: inhibitors of RanGTP-importin-beta interaction, primary screen, biochemical, FRET, CFP-Ran, YFP-importin-beta, homogeneous. cell-free CFP-Ran/YFP-importin-beta FRET ratio. inhibition, % (test concentration not listed). 300,000 tested, 1.1% active;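 active = more than half of the replicate wells show a fall in the fluorescence ratio signal beyond about 16%, limit read from the data, passing the limit was not always enough; inconclusive = exactly half of the replicate wells pass the set limit; inactive = fewer than half of replicates pass the limit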;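 note: 0% = DMSO wells and 100% = Ran loaded with GDP instead of GTP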
Hck-Nef inh: blocks Nef-activated human Hck kinase; inhibition, % at 20 µM; Recombinant Hck-YEEI plus Nef, Z-Lyte FRET kinase assay; AID 463187; P08631; 220,000 tested, 0.68% active;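 active = Hck-Nef kinase inhibition above about 50%, limit read from the data; inactive = inhibition below that limit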;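 note: 0% = DMSO with Hck plus Nef and 100% = Hck alone without Nef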
Target sequence (P08631 whole entry, looked up): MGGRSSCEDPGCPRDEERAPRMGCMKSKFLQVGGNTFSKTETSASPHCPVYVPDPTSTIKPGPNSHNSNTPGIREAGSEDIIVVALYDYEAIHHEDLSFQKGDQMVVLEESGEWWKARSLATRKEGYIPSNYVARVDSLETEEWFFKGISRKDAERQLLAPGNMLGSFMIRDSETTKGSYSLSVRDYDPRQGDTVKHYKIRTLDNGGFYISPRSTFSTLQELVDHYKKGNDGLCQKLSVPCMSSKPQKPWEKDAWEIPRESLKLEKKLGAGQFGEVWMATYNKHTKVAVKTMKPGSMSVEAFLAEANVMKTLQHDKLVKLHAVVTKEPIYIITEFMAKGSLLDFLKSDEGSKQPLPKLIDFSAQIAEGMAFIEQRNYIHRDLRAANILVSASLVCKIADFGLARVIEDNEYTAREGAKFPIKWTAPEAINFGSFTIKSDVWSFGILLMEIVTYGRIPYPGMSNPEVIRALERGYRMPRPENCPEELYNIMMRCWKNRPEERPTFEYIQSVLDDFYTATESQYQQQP
p97 ATPase inh: blocks human p97 ATPase activity | 220,000 tested, 0.42% active | recombinant p97 ATPase, Kinase-Glo ATP luminescence, 3 h | P55072 | inhibition, % at 8 µM | AID 1481; in the data active = inhibition above about 15%;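 note: 0% = DMSO vehicle and 100% = wells lacking enzyme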
TbHK1 inh: T. brucei hexokinase 1 inhibition; recombinant TbHK1, G6PDH-coupled NADH A340; inhibition, % at 10 µM; 220,000 tested, 0.11% active;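 active = inhibition of 50% or more in the single-dose primary screen; inactive = inhibition below 50%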
Runt-CBFb FRET: blocks binding of human RUNX1 Runt domain to CBFb. 220,000 tested, 0.46% active. Cerulean-Runt/Venus-CBFb FRET ratio 530/480, 1 h. inhibition, % at 20 µM. Q01196+Q13951;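 active = inhibition over about 50% at 20 µM in the single-dose screen, limit read from the data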;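 note: 0% = DMSO wells and 100% = excess unlabeled CBFb competitor control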
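Assay system: Cerulean-Runt domain / Medium: Tris 50 mM pH 7.5, KCl, K2SO4, 0.01% BSA / Timing: protein complex preformed 1 h, compound exposure 1 h, room temperature, dark / Measured by: FRET, excitation 422 nm, emission at 530 and 480 nm / Evaluation: loss of energy transfer signal / Control set: 5 µM unlabeled CBFb as full-inhibition high control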
Numbers without * were called inactive; ? = inconclusive; . = no result shown; + = active, no number.

SMILES | Runt-SMMHC FRET | RanGTP-Impb inh | Hck-Nef inh | p97 ATPase inh | TbHK1 inh | Runt-CBFb FRET
O=Nc1c(-c2c(O)[nH]c3cc(Br)ccc23)[nH]c2ccccc12 | . | 5 | . | . | . | .
COc1cccc(/C(O)=C/c2nc3ccc(C(=O)NCCc4ccc(Cl)cc4)cc3[nH]c2=O)c1 | 10 | 32* | 5 | -2 | -9 | -11
CCOCCCNC(=O)c1c(N)n(-c2ccc3c(c2)OCO3)c2nc3ccccc3nc12 | 40 | 133* | 27 | 4 | -17 | 12
O=C(Cc1ccc(Cl)cc1Cl)OCC(=O)N1CCN(C(=O)c2ccco2)CC1 | 1 | 4 | 21 | 9 | 0 | 1
Cc1c(CC(=O)N2CCN(C(=O)C3COc4ccccc4O3)CC2)c(=O)oc2cc(O)ccc12 (configuration not stated) | . | 10 | . | . | . | .
O=C(O)C1CCCCC1C(=O)Nc1cc(Cl)ccc1Cl (configuration not stated) | -3 | -1 | 0 | 0 | 5 | -2
Cc1cc(C)c2c(N)c(C(=O)c3cccc(Cl)c3)sc2n1 | 60* | 2 | 4 | 4 | 5 | 87*
CCc1cc(=O)n2[nH]c(-c3ccccc3)c(-c3ccccc3)c2n1 | . | 4 | . | . | . | .
COc1ccc(N=Cc2cc3c(cc2O)OC(N)=C(C#N)C3c2ccccc2)cc1 (configuration not stated) | 88* | 10 | 1 | 5 | -11 | 49
CN(C(=O)CSc1nnc(COc2ccccc2F)n1N)C1CCS(=O)(=O)C1 (configuration not stated) | . | -3 | . | . | . | .
COc1ccc(/C=C2\SC(=S)N(CC(=O)OCC(=O)Nc3ccc([N+](=O)[O-])cc3OC)C2=O)cc1 | -55 | . | 24 | 7 | -16 | -29
CCNC(=O)c1c(O)c2ccccc2[nH]c1=O | -2 | 96* | -4 | 7 | -2 | 1
Cc1coc2c(C)c3oc(=O)c(CCC(=O)N[C@@H](C)C(=O)N[C@@H](Cc4ccccc4)C(=O)O)c(C)c3cc12 | . | 3 | . | . | . | .
COc1ccc(-c2cc(C(F)(F)F)n3nc(C(=O)Nc4c(C)n(C)n(-c5ccccc5)c4=O)cc3n2)cc1 | . | . | 15 | 17* | -18 | .
O=C(NC1CCCC1)C(c1ccccn1)N(C(=O)c1csnn1)c1ccccc1Br (configuration not stated) | . | -10 | . | . | . | .
O=C(COc1ccccc1-c1ccccc1)NCc1cccc(Cl)c1 | -4 | -6 | 1 | -8 | -5 | -7
COc1cc(OC)c(/C=C2\SC(=O)N(CC(=O)Nc3ccccc3F)C2=O)c(OC)c1 | . | 46* | . | . | . | .
[O-][n+]1c2ccccc2cc2ccccc21 | . | 79* | . | . | . | .
O=C1CC[C@@H](CN(Cc2ccccn2)Cc2nc(-c3ccc(C(F)(F)F)cc3)no2)N1 | 0 | -3 | 27 | -5 | 2 | 1
COc1ccc(CNC(=O)c2cccnc2)cc1 | . | 1 | . | . | . | .
Cn1c(CCNS(=O)(=O)c2ccccc2)nnc1SCc1cccnc1 | . | 6 | . | . | . | .
CCOc1ccc(CCNC(=O)COC(=O)c2cccnc2OCC)cc1OCC | 0 | 20* | 5 | -1 | 1 | 1
CC(C)N1CCc2c(sc(NC(=O)c3ccc([N+](=O)[O-])o3)c2C(N)=O)C1 | . | 10 | . | . | . | .
CC1(C)CC(=O)C=C(Nc2ccc(F)c(Cl)c2)C1 | . | 4 | . | . | . | .
COc1cc(C2C(C#N)=C(N)Oc3cc(O)ccc32)cc2c1OCO2 (configuration not stated) | 41 | 42* | -5 | 5 | -1 | 11
SMILES | Runt-SMMHC FRET | RanGTP-Impb inh | Hck-Nef inh | p97 ATPase inh | TbHK1 inh | Runt-CBFb FRET
COC(=O)C1=CN(CC2CCCO2)C=C(C(=O)OC)C1c1cc(OC)c(OC)c(OC)c1 (configuration not stated) | 93* | 3 | 45 | -1 | -11 | 37
Cc1c(O)ccc2c3c(c(=O)oc12)CCCC3 | 90* | . | 46 | 10 | -14 | 75*
Cc1ccc(C2NC(=O)c3c(sc4c3CCN(C)C4)N2)o1 (configuration not stated) | 72* | 106* | 2 | 2 | -17 | 88*
Cc1cccc(NC(=S)N2CCN(c3ccc(F)cc3)CC2)c1 | 3 | ? | 16 | 5 | -10 | 1
CC(C)=CCC/C(C)=C/CC/C(C)=C/CC/C(C)=C/CC1=C(C)C(=O)c2ccccc2C1=O | 1 | 7 | 29 | . | -10 | -4
COc1ccc(C2C(C#N)=C(N)Oc3cc(O)ccc32)cc1C (configuration not stated) | . | 67* | . | . | . | .
Cc1ccc(C(=O)CSc2ncn[nH]2)cc1 | -4 | -3 | 9 | -1 | 37 | 6
CC(=O)N1CCc2[nH]c3ccccc3c2C1 | -19 | 38* | -3 | 3 | 18 | -11
O=C1CC(C(=O)Nc2ccccc2)S/C(=N\NC(=O)c2ccccc2Cl)N1 (configuration not stated) | 0 | 2 | 1 | 0 | -1 | .
N#Cc1c(N)n(C2CCCCC2)c2nc3ccccc3nc12 | 58* | 43* | 12 | -2 | -3 | 78*
CCn1c(=O)cc(OCC(=O)N2CCN(c3cccc(C(F)(F)F)c3)CC2)c2ccccc21 | -6 | 30* | 0 | 2 | -13 | -5
COc1cccc(-n2c(C)cc(/C=C3\C(=N)N4N=C(CC(=O)N5CCOCC5)SC4=NC3=O)c2C)c1 | . | 16* | . | . | . | .
C=CCn1c(=O)c(C#N)cc2c(=O)n3ccccc3nc21 | 79* | 75* | 155* | 3 | -4 | 10
N#C/C(=C(/O)CSc1ccccc1C(=O)O)c1nc2ccccc2s1 | 1 | -3 | 1 | 16* | -16 | 1
Cc1cc(-n2c(=O)c(C#N)cc3c(=O)n4ccccc4nc32)no1 | 65* | 161* | + | 1 | -3 | 12
Nc1nnc(CCC2CCCCC2)s1 | 0 | 0 | 7 | 1 | 7 | 0
NS(=O)(=O)c1ccc(CCNC(=O)c2ccc([N+](=O)[O-])s2)cc1 | . | 2 | . | . | . | .
CSCCC(NC(=O)c1ccccc1Cl)C(=O)Nc1ccc(C)c(S(=O)(=O)N2CCOCC2)c1 (configuration not stated) | . | -1 | . | . | . | .
O=C(NCC1OCCc2ccccc21)c1cc(COc2ccc(F)cc2Cl)on1 (configuration not stated) | -6 | 1 | -5 | 0 | 8 | 0
CC[C@H](C)/C=C/C1=CC2=C(Cl)C(=O)[C@@]3(C)OC(=O)C(C(=O)[C@H](C)[C@@H](C)O)=C3C2=CO1 | . | 6 | . | . | . | .
Cc1cc(C)c(C)c(S(=O)(=O)NCc2ccc(C(=O)N3CCOCC3)cc2)c1C | . | 0 | . | . | . | .
C=CCNC(=O)/C(C#N)=C/c1c(N2CCN(c3ccccc3)CC2)nc2c(C)cccn2c1=O | . | 28* | . | . | . | .
CC1C2(C)OCC(C#N)(C(=N)O2)C1(C#N)C#N (configuration not stated) | 51* | 7 | 8 | 2 | 4 | 21
OC1CCCN(Cc2cn(Cc3ccccc3)nc2-c2cc3ccccc3o2)C1 (configuration not stated) | 1 | 3 | 16 | 1 | 6 | 1
COc1cc(/C=C2\SC(=O)N(CCNC(=O)c3sc4cc(F)ccc4c3Cl)C2=O)cc(OC)c1OC | -54 | 1 | 55* | 2 | -26 | -21
